Experimental data: PMC6214802 (Molecular microbiology, 2018)
Like-named read-outs stand apart in the source and are kept apart here.

Legend:
VcAer2 [165–678] = assay: O2 and CO titrations of purified VcAer2 [165–678]; format: binding, Vibrio cholerae; conditions: read-out: Kd(CO)
In short: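 Truncated receptor was expressed in E. coli BT3388 in LB Lennox with 0.5 µg ml−1 thiamine and 25 µg ml−1 ALA, induced with 600 µM IPTG, then Ni-NTA purified. Heme content was assessed on 5 µM purified protein. Kd(O2) and Kd(CO) came from linear interpolation between unliganded Fe2+ and liganded (Fe2+-O2, Fe2+-CO) absorption spectra. Averaged over 2–8 experiments and rounded to whole numbers.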

[1] = tested on: PAS2 [165–282] W276 mutant peptides; assay: Gas binding to purified PAS2 [165–282] W276 mutant peptides; set-up: species or system Vibrio cholerae; conditions: PAS2 peptides containing W276C, L and V
VcAer2/BT3388 cells = assay: Behavioral assay; format: cell-based, E. coli; conditions: full-length VcAer2; 200 µM or 1 mM IPTG; with or without 25 µg ml^−1 ALA
In short: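 Full-length receptor expressed in chemoreceptorless E. coli BT3388 grown at 30 °C in tryptone broth with 0.5 µg ml−1 thiamine (± 25 µg ml−1 ALA). Induced at OD600 0.2–0.25 for 2 h with 200 µM or 1 mM IPTG. Gas perfusion chamber toggled between air (20.9% O2) and N2. For CO, 30 s N2 then 10 s CO (>99%). Percent tumbling scored for all motile cells per field at 800×. Repeated ≥2 times on ≥2 occasions.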

[2] = target: PaPAS (Pseudomonas aeruginosa Aer2 PAS domain); conditions: read-out: Kd(CO), ref Garcia et al., 2017; cited from earlier work
VcAer2 PAS1 [38–157] = assay: O2 and CO titrations of purified PAS1 peptide; format: binding, Vibrio cholerae; conditions: read-out: Kd(CO); PAS1 [38–157] peptide
In short: (§1)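 PAS1 [38–157] or PAS2 [165–282] peptides came from E. coli BT3388 grown in LB Lennox with 0.5 µg ml−1 thiamine and 25 µg ml−1 ALA, induced with 600 µM IPTG and Ni-NTA purified. Heme-bound protein was quantified by pyridine hemochrome assay to standardize PAS-heme concentration. Kd(O2) and Kd(CO) were estimated by linear interpolation between unliganded Fe2+ and Fe2+-O2 or Fe2+-CO spectra. Averaged over 2–8 experiments, rounded to whole numbers.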

VcAer2 PAS2 [165–282] = assay: O2 and CO titrations of purified PAS2 peptide; format: binding, Vibrio cholerae; conditions: read-out: Kd(CO); PAS2 [165–282] peptide
In short: as §1

PaAer2/BT3388 cells = conditions: PaAer2 in E. coli; ref Watts et al., 2011; cited from earlier work
[3] = tested on: PAS1 [38–157] mutant peptides; assay: Gas binding to purified PAS1 [38–157] mutant peptides; set-up: species or system Vibrio cholerae
[4] = target: V. cholerae Aer2 PAS2 [165–282] peptide (V. cholerae O1 JBK 70); assay: SEC
[5] = target: V. cholerae Aer2 PAS2 [165–282] peptide (V. cholerae O1 JBK 70); assay: SEC; remark: listed apart in the source
[6] = target: V. cholerae Aer2 PAS1 [38–157] peptide (V. cholerae O1 JBK 70); assay: SEC
[7] = target: V. cholerae Aer2 PAS1 [38–157] peptide (V. cholerae O1 JBK 70); assay: SEC; remark: listed apart in the source
[8] = target: V. cholerae Aer2 PAS 1–2 [1–282] peptide (V. cholerae O1 JBK 70); assay: SEC
[9] = target: V. cholerae Aer2 PAS1 [1–164] peptide (V. cholerae O1 JBK 70); assay: SEC

[C-]#[O+] [CO, carbon monoxide]
Kd (VcAer2 [165–678]): 2 µM | CO binding [1]: bound CO | behavioral response to gas (VcAer2/BT3388 cells): did not respond | Kd [2]: 2 µM | Kd (VcAer2 PAS1 [38–157]): 7 µM | Kd (VcAer2 PAS2 [165–282]): 5 µM | cells tumbling in the presence of gas (PaAer2/BT3388 cells): ~ 98% | CO binding affinity relative to WT ([3]; PAS1-W151C, F, G, P, S, T and V): WT affinities | CO binding affinity relative to WT ([3]; PAS1-W151L): WT affinities | CO binding affinity relative to WT ([3]; PAS1-Y119L): WT O2 and CO affinities | CO binding ([3]; PAS1-Y119L/W151L): bound heme and CO

V. cholerae Aer2 PAS2 [165–282] peptide (domain or fragment)
stoichiometry N [4]: 2 | stoichiometry N [5]: 2

V. cholerae Aer2 PAS1 [38–157] peptide (domain or fragment)
stoichiometry N [6]: 2 | stoichiometry N [7]: 2

V. cholerae Aer2 PAS 1–2 [1–282] peptide (domain or fragment)
stoichiometry N [8]: 2

V. cholerae Aer2 PAS1 [1–164] peptide (domain or fragment)
stoichiometry N [9]: 2
